# Assay results reported in ChEMBL document CHEMBL2413071, “Discovery of 2-methyl-1-{1-[(5-methyl-1H-indol-2-yl)carbonyl]piperidin-4-yl}propan-2-ol: a novel, potent and selective type 5 17β-hydroxysteroid dehydrogenase inhibitor” (Bioorg Med Chem, 2013).
# Active and inactive are the calls of the source. No cut-off for these calls is given here.
# How the values were obtained:
# [1] = molecular target: T1, Aldo-keto reductase family 1 member C3 (Homo sapiens, UniProt P42330); test: Inhibition of human 17beta-HSD5 expressed in HEK293 cells using androstenedione as substrate assessed as testosterone synthesis after 4 hrs; type: cell-based
# T1 sequence (P42330 whole entry): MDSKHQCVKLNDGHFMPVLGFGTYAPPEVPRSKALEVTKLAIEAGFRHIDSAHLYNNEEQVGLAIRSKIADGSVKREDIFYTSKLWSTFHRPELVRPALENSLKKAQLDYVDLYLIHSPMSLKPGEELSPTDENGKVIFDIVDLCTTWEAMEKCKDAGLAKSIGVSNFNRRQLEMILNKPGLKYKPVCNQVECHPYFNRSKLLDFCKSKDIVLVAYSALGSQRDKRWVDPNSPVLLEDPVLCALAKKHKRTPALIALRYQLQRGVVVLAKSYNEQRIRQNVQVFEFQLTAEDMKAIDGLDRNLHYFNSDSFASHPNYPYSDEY
# In short: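 HEK293 cells stably expressing human 17β-HSD5 were seeded at 2×10^4 cells/well in D-MEM/10% FBS and incubated overnight at 37 °C, 5% CO2. Androstenedione (final 300 nmol/mL) was added with compound. After 4 h, supernatant testosterone was measured by DELFIA immunoassay.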
# [2] = molecular target: T2, Aldo-keto reductase family 1 member C2 (Homo sapiens, UniProt P52895); test: Inhibition of human AKR1C2-mediated 9,10-phenanthrenequinone reduction after 10 to 20 mins by spectrophotometry in presence of NADPH
# T2 sequence (P52895 whole entry): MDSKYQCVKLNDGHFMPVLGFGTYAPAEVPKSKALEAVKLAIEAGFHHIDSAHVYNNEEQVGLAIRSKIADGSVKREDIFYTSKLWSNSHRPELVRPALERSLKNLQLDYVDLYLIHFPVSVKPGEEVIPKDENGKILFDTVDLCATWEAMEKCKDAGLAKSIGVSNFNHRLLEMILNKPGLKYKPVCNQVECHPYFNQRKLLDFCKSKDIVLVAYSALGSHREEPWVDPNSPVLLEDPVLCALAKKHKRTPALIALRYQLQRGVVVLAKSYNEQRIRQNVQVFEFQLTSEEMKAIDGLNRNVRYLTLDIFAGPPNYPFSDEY
# In short: (§1)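 Purified human AKR1C enzyme (final 10 μg/mL) was mixed with 9,10-phenanthrenequinone (4 μmol/L), NADPH (200 μmol/L) and compound in 100 mM potassium phosphate pH 6.0, at room temperature for 10-20 min. NADPH absorbance was read at 340 nm and normalized to no-enzyme (0%) and no-compound (100%) controls. IC50 was obtained by Sigmoid-Emax nonlinear regression.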
# Cytochrome P450 2C9 = Cytochrome P450 2C9 (Homo sapiens, UniProt P11712); test: Inhibition of CYP2C9 (unknown origin); type: ADME
# Cytochrome P450 2C9, sequence (P11712 whole entry): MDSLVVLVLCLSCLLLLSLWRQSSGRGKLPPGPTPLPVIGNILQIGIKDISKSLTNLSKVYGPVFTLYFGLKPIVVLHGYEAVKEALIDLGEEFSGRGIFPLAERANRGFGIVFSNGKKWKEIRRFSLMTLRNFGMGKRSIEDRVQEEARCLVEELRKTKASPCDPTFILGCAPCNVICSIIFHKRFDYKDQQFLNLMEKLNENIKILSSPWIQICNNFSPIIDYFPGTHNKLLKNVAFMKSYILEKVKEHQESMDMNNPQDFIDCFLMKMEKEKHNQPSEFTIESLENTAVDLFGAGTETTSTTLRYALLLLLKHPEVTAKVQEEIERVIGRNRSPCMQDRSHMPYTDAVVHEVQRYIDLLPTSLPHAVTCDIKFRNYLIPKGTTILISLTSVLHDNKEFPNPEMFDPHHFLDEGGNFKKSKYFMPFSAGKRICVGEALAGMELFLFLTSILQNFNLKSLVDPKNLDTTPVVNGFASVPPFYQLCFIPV
# [3] = AUC (0 to 24 hrs) in Sprague-Dawley rat at 1 mg/kg, po; type: ADME, organism-based; set-up: time < 24 hr, dose 1 mg/kg, route oral; conditions: plasma
# In short: (§2)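 Male Sprague-Dawley rats aged 8 weeks received a single 1 mg/kg dose. The iv vehicle was saline with 15% DMF and 20% PEG 400; the oral vehicle was water with 10% DMF and 10% propylene glycol. Blood was sampled at multiple times up to 24 h and spun at 16,000 g for 2 min at 4 °C. Plasma drug was measured by HPLC-MS/MS.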
# [4] = molecular target: Voltage-gated inwardly rectifying potassium channel KCNH2 (Homo sapiens, UniProt Q12809); test: Inhibition of human ERG channel by Rb efflux assay
# Voltage-gated inwardly rectifying potassium channel KCNH2, sequence (Q12809 whole entry): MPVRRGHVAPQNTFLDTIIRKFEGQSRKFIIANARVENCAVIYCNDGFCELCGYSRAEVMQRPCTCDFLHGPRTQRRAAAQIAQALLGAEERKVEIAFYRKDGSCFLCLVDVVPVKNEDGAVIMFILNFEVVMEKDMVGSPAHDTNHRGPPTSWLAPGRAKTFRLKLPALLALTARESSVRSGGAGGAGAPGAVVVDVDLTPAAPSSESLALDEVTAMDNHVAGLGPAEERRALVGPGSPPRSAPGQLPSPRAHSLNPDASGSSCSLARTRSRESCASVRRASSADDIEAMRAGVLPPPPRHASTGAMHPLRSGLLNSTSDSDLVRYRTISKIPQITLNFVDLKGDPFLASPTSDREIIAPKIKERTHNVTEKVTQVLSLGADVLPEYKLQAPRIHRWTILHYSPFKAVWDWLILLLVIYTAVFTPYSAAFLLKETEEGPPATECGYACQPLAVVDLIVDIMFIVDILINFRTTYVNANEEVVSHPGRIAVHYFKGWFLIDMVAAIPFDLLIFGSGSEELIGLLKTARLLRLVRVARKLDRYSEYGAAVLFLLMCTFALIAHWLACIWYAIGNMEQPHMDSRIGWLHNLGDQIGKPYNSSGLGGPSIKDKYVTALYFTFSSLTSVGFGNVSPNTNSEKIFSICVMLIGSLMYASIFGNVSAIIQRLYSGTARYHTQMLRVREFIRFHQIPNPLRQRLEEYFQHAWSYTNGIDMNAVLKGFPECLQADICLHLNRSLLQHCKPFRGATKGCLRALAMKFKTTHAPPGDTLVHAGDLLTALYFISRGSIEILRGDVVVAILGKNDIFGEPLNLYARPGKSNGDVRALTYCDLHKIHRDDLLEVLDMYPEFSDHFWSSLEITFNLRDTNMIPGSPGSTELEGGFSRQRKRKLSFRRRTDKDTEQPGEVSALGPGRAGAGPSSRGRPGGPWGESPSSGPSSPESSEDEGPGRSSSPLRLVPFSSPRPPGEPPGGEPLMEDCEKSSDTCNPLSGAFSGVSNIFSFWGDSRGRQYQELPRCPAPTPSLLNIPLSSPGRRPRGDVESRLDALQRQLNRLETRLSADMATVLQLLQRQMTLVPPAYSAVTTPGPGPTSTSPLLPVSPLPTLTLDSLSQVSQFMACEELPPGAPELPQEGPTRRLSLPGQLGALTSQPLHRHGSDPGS
# [5] = Permeability of the compound after 2 hrs at pH 6.5 by PAMPA; type: ADME; conditions: read-out: permeability
# In short: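 PAMPA used a donor at pH 6.5 (universal buffer, 10% DMSO, typical final sample 50 μM, filtered) and an acceptor at pH 7.4, separated by a filter coated with 20% lecithin in dodecane. Plates were incubated at 25 °C for 2 h under saturated humidity. Both compartments were quantified by UV spectrum (270-400 nm) against standards, with a mass balance correction; Pe was then calculated.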
# Mus musculus [6] = test: Inhibition of androstenedione-induced testosterone production in tumor of human CWR22R cells xenografted in po dosed BALB/c athymic nude mouse treated 1 hr prior to androstenedione-challenge measured after 2 hrs; type: functional, organism-based
# In short: (§3)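 Male BALB/c athymic nude mice aged 4-6 weeks were castrated, then given subcutaneous CWR22R tumor cells (protease-digested fragments in RPMI 1640/20% FBS mixed 1:1 with Matrigel) into each flank. About 3 weeks later, size-matched mice were randomized (n = 4/group) and dosed orally. Androstenedione (1 ng/100 mm3 tumor) was injected intratumorally 1 h post-dose. Tumors were removed at 2 h, homogenized in 200 mmol/L phosphate pH 7.4, and extracted with tert-butyl methyl ether; testosterone was read by DELFIA.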
# [7] = Plasma concentration in ICR mouse at 30 mg/kg, po after 4 hrs by HPLC analysis; type: ADME, organism-based; set-up: dose 30 mg/kg, route oral
# In short: (§4)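 ICR mice were dosed orally, and blood was collected 1 or 4 h later. Compound was extracted from plasma with acetonitrile and quantified by HPLC.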
# [8] = Tmax in Sprague-Dawley rat at 1 mg/kg, po; type: ADME, organism-based; set-up: dose 1 mg/kg, route oral; conditions: in vivo; in short: as §2
# [9] = Solubility of the compound at pH 6.8; type: physicochemical; conditions: buffer
# In short: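 A 10 mM DMSO solution (13 μL) was added to 1 mL of Japanese Pharmacopoeia second disintegration fluid (pH 6.8) and shaken at 25 °C for 20 h. Solubility was calculated from the LC peak-area ratio of sample to standard.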
# Cytochrome P450 2D6 = Cytochrome P450 2D6 (Homo sapiens, UniProt P10635); test: Inhibition of CYP2D6 (unknown origin); type: ADME
# Cytochrome P450 2D6, sequence (P10635 whole entry): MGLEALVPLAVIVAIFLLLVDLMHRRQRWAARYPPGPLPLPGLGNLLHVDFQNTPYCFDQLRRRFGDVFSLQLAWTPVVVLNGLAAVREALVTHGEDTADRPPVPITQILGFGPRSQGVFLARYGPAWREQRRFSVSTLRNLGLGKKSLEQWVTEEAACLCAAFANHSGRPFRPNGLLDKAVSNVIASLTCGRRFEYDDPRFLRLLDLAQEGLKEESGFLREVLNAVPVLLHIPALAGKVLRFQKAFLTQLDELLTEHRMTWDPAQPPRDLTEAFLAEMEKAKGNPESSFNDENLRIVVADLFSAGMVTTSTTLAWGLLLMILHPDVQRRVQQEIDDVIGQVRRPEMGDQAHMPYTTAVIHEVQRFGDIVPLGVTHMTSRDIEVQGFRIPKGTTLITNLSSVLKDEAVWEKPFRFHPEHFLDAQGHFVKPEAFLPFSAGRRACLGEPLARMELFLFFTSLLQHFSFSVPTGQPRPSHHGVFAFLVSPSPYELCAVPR
# Cytochrome P450 2C19 = Cytochrome P450 2C19 (Homo sapiens, UniProt P33261); test: Inhibition of CYP2C19 (unknown origin); type: ADME
# Cytochrome P450 2C19, sequence (P33261 whole entry): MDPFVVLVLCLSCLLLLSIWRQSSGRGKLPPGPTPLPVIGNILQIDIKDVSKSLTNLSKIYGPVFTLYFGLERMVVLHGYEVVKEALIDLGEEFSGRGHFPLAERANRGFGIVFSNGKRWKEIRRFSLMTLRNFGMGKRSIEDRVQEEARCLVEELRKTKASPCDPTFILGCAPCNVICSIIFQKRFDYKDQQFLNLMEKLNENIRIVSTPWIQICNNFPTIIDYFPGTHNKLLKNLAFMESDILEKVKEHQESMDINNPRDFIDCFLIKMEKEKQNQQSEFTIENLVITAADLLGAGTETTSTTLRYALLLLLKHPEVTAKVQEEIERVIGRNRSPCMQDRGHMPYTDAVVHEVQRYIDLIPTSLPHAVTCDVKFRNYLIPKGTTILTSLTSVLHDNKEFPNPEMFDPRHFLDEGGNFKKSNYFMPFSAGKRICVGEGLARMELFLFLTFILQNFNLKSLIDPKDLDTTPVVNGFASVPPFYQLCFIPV
# [10] = Cmax in Sprague-Dawley rat at 1 mg/kg, po; type: ADME, organism-based; set-up: dose 1 mg/kg, route oral; conditions: in vivo; in short: as §2
# [11] = molecular target: T1, Aldo-keto reductase family 1 member C3; test: Inhibition of human 17beta-HSD5 expressed in human CWR22R cells using androstenedione as substrate assessed as testosterone synthesis after 4 hrs; type: cell-based
# In short: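 CWR22R cells were seeded at 2×10^4 cells/well in RPMI-1640/10% FBS and incubated overnight at 37 °C, 5% CO2. Compound was added with androstenedione (final 300 nmol/mL). After 4 h, supernatant testosterone was quantified by DELFIA.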
# [12] = Half life in Sprague-Dawley rat at 1 mg/kg, iv; type: ADME, organism-based; set-up: dose 1 mg/kg, route intravenous; conditions: in vivo; in short: as §2
# Mus musculus [13] = test: Inhibition of androstenedione-induced testosterone production in tumor of human CWR22R cells xenografted in BALB/c athymic nude mouse at 10 mg/kg, po treated 1 hr prior to androstenedione-challenge measured after 2 hrs; type: functional, organism-based; set-up: dose 10 mg/kg; in short: as §3
# [14] = molecular target: T1, Aldo-keto reductase family 1 member C3; test: Inhibition of human AKR1C3-mediated 9,10-phenanthrenequinone reduction after 10 to 20 mins by spectrophotometry in presence of NADPH; in short: as §1
# [15] = Total clearance in Sprague-Dawley rat at 1 mg/kg, iv; type: ADME, organism-based; set-up: dose 1 mg/kg, route intravenous; conditions: in vivo; in short: as §2
# Cytochrome P450 3A4 = Cytochrome P450 3A4 (Homo sapiens, UniProt P08684); test: Inhibition of CYP3A4 (unknown origin) using nifedipine as substrate; type: ADME
# Cytochrome P450 3A4, sequence (P08684 whole entry): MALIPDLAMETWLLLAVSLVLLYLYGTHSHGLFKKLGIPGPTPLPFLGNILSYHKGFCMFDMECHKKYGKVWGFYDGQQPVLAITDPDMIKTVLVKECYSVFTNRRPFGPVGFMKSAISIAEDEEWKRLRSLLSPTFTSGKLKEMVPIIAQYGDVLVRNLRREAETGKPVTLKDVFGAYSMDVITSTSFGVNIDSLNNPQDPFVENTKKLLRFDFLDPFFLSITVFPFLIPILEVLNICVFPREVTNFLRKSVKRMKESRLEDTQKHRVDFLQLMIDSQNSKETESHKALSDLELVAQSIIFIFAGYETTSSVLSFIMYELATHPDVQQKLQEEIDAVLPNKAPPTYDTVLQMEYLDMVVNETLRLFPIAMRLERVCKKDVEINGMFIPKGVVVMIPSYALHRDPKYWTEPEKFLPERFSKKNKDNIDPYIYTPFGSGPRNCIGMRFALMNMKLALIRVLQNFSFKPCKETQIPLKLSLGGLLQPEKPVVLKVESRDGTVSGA
# [16] = Plasma concentration in ICR mouse at 30 mg/kg, po after 1 hr by HPLC analysis; type: ADME, organism-based; set-up: dose 30 mg/kg, route oral; in short: as §4
# [17] = Oral bioavailability in Sprague-Dawley rat at 1 mg/kg; type: ADME, organism-based; conditions: in vivo; in short: as §2
# [18] = Volume of distribution at steady state in Sprague-Dawley rat at 1 mg/kg, iv; type: ADME, organism-based; set-up: dose 1 mg/kg, route intravenous; conditions: in vivo, read-out: Vdss; in short: as §2
# [19] = AUC (0 to 24 hrs) in Sprague-Dawley rat at 1 mg/kg, iv; type: ADME, organism-based; set-up: time < 24 hr, dose 1 mg/kg, route intravenous; conditions: plasma; in short: as §2
# Cytochrome P450 1A2 = molecular target: T3, Cytochrome P450 1A2 (Homo sapiens, UniProt P05177); test: Inhibition of CYP1A2 (unknown origin); type: ADME
# T3 sequence (P05177 whole entry): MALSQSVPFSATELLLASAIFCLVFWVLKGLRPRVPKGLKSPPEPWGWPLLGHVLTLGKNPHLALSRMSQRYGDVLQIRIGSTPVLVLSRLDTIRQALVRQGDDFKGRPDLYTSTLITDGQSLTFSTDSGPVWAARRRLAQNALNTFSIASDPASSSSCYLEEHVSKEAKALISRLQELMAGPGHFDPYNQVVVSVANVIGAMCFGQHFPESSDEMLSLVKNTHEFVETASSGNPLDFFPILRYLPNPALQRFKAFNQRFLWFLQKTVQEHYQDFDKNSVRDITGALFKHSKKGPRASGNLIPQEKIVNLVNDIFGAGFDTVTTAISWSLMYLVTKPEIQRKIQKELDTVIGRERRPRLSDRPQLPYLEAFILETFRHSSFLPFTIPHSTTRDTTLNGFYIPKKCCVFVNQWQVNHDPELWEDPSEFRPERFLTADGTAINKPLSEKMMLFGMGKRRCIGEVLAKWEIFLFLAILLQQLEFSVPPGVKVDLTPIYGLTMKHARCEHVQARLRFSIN
smiles,measurement,setting,value
CC(O)CC1CCN(C(=O)c2cc3ccccc3[nH]2)CC1 (centres undefined),IC50,[1],12 nM
O=C(c1cc2ccccc2[nH]1)N1CCCCC1CCO (centres undefined),IC50,[1],230 nM
COCCC1CCN(C(=O)c2cc3ccccc3[nH]2)CC1,IC50,[1],33 nM
Cc1ccc2[nH]c(C(=O)N3CCC(CC(C)(C)O)CC3)cc2c1,IC50,[2],> 20000 nM
same,IC50,Cytochrome P450 2C9,> 25000 nM
same,AUC(0-t) at 24 h,[3],255 ng·h/mL
same,IC50,[1],0.34 nM
same,IC50,[4],> 100000 nM
same,Papp at 2 h,[5],> 30 ×10⁻⁶ cm/s
same,inhibition,Mus musculus [6],Dose-dependent effect
same,concentration at 4 h,[7],3100 nM
same,Tmax,[8],30 min
same,solubility,[9],> 100 µM
same,IC50,Cytochrome P450 2D6,> 25000 nM
same,IC50,Cytochrome P450 2C19,> 25000 nM
same,Cmax,[10],180 ng/mL
same,IC50,[11],1.9 nM
same,half-life,[12],27.6 min
same,inhibition,Mus musculus [13],Active
same,IC50,[14],24 nM
same,clearance,[15],42 mL/min/kg
same,IC50,Cytochrome P450 3A4,> 100000 nM
same,concentration at 1 h,[16],10900 nM
same,bioavailability,[17],65%
same,Vd,[18],1.7 L/kg
same,AUC(0-t) at 24 h,[19],395 ng·h/mL
same,IC50,Cytochrome P450 1A2,> 25000 nM
Cc1ccc2[nH]c(C(=O)N3CCC(CO)CC3)cc2c1,IC50,[1],790 nM
O=C(c1cc2ccccc2[nH]1)N1CCC(CCO)CC1,IC50,[1],4.5 nM
O=C(c1cc2ccccc2[nH]1)N1CCC(CCO)C1 (centres undefined),IC50,[1],1100 nM
O=C(c1cc2ccccc2[nH]1)N1CCCC(CCO)C1 (centres undefined),IC50,[1],2100 nM
O=C(c1cc2ccccc2[nH]1)N1CC(CCO)C1,IC50,[1],140 nM
Cc1ccc2[nH]c(C(=O)N3CCC(CCCO)CC3)cc2c1,IC50,[1],160 nM
Cc1ccc2[nH]c(C(=O)N3CC=CCC3)cc2c1,IC50,[1],2800 nM
CC(=O)CC1CCN(C(=O)c2cc3ccccc3[nH]2)CC1,IC50,[1],13 nM
O=C(NCCCCCO)c1cc2ccccc2[nH]1,IC50,[1],1200 nM
Cc1ccc2[nH]c(C(=O)N3CCN(CCO)CC3)cc2c1,IC50,[1],770 nM
Cc1ccc2[nH]c(C(=O)N3CCC(CCO)CC3)cc2c1,IC50,[1],37 nM
same,Papp at 2 h,[5],> 30 ×10⁻⁶ cm/s
same,concentration at 4 h,[7],< 100 nM
same,solubility,[9],> 100 µM
same,IC50,[11],58 nM
same,concentration at 1 h,[16],< 100 nM
CC(C)(O)CC1CCN(C(=O)c2cc3ccccc3[nH]2)CC1,IC50,[1],2.1 nM
same,Papp at 2 h,[5],26 ×10⁻⁶ cm/s
same,concentration at 4 h,[7],< 100 nM
same,solubility,[9],> 100 µM
same,concentration at 1 h,[16],2610 nM
Cc1ccc2[nH]c(C(=O)N3CCC(CC(=O)O)CC3)cc2c1,IC50,[1],> 10000 nM
